The values that follow come from ChEMBL document CHEMBL4130438, “6,7-Seco-ent-Kauranoids Derived from Oridonin as Potential Anticancer Agents” (J Nat Prod, 2017).

A word on the pIC50: it is −log10 of the IC50, conventionally taken in molar units. A lower pIC50 goes with a high IC50.

SMILES strings stand for the structures. pIC50: −log10 of the molar value. Activity calls are given as the source filed them. The calls are words filed in the database; no cut-off is given here.

One assay concerns MGC-803. Description: Antiproliferative activity against human MGC803 cells after 72 hrs by MTT assay. Format: functional, cell-based. To be noted: MGC-803, 72 h. An outline of the steps:
(§1)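 Cells pre-incubated 24 h at 37 °C, 5% CO2 in 96-well plates, then exposed to a range of compound concentrations (DMSO ≤0.25%) for 72 h. Viable cells read by MTT colour at 570 nm. Performed in quadruplicate, repeated three times. IC50 reported as means ± SD, n = 3.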
In general terms: Tetrazolium assays rely on reduction of a dye to a coloured formazan, in cell work by metabolically active cells.

Assay [1] concerns MCF7. Nature of the assay: Cell cycle arrest in human MCF7 cells assessed as accumulation at G2/M phase at 2 uM after 48 hrs by propidium iodide staining based flow cytometry (reference value: 12.72%). Format: functional. On the technique in general: A flow cytometer gives signals particle by particle.
The subject of assay [2] is MCF7. Description: Antiproliferative activity against human MCF7 cells after 72 hrs by MTT assay. As to conditions: MCF7, 72 h. It counts as functional, cell-based. An outline of the steps:
as §1

Assay [3] concerns MCF7. Description: Induction of apoptosis in human MCF7 cells assessed as increase in Bax expression level after 48 hrs by Western blot analysis. Format: functional, cell-based. In general terms: Immunoblotting shows a protein as a band on a membrane.
Assay [4] relates to MCF7. Description: Cell cycle arrest in human MCF7 cells assessed as accumulation at G1 phase at 2 uM after 48 hrs by propidium iodide staining based flow cytometry (reference value: 70.27%). It counts as functional.
In assay [5] the test system is MCF7. Nature of the assay: Induction of apoptosis in human MCF7 cells assessed as decrease in Bcl2 expression level after 48 hrs by Western blot analysis. Format: functional, cell-based. An outline of the steps:
(§2)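 MCF-7 cells treated 48 h with 0, 0.5, 1.0, 2.0 or 4.0 μM, then lysed on ice. 20 μg protein per lane run on 8–12% SDS-PAGE and transferred to PVDF. Probed overnight at 4 °C for caspase-3, pro-caspase-3, Bax, Bcl-2, p-ERK and p53, with fluorescent secondary antibodies. Densities normalised to β-actin; three independent experiments.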

Assay [6] deals with MCF7. Description: Induction of apoptosis in human MCF7 cells assessed as necrotic cells at 2 uM after 24 hrs by Annexin-V FITC/propidium iodide staining based flow cytometry (reference value: 0.610%). Format: functional.
In assay [7] the test system is MCF7. Description: Cytotoxicity against human MCF7 cells assessed as decrease in cell viability after 24 hrs by LDH release assay. Format: functional, cell-based. An outline of the steps:
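MCF-7 and Bel-7402 cells seeded at ~5 × 10^3 per well for 24 h, then exposed to compounds. LDH released into the medium measured with CytoTox-ONE reagent (10 min, ambient temperature) followed by stop solution. Fluorescence read at ex 560/em 590 nm.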

Assay [8] concerns MCF7. Nature of the assay: Cell cycle arrest in human MCF7 cells assessed as accumulation at S phase at 0.25 uM after 48 hrs by propidium iodide staining based flow cytometry (reference value: 17.01%). Format: functional.
The species named for a further assay is Homo sapiens. Nature of the assay: Antiproliferative activity against human KB/CP4 cells after 48 hrs by MTT assay. Format: functional, cell-based.
Assay [9] concerns MCF7. Description: Induction of apoptosis in human MCF7 cells assessed as late apoptotic cells at 1 uM after 24 hrs by Annexin-V FITC/propidium iodide staining based flow cytometry (reference value: 0.290%). Format: functional.
The subject of assay [10] is MCF7. Description: Induction of apoptosis in human MCF7 cells assessed as early apoptotic cells at 2 uM after 24 hrs by Annexin-V FITC/propidium iodide staining based flow cytometry (reference value: 1.60%). It counts as functional.
Another assay deals with Bel-7402. Description: Antiproliferative activity against human Bel7402 cells after 72 hrs by MTT assay. Format: functional, cell-based. As to conditions: Bel-7402, 72 h. The gist of the method:
as §1

Assay [11] deals with MCF7. Nature of the assay: Induction of apoptosis in human MCF7 cells assessed as decrease in mitochondrial membrane potential measured after 36 hrs by JC-1 staining based fluorescence microscopy. It counts as functional, cell-based. The gist of the method:
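MCF-7 cells treated 36 h across a range of concentrations, then loaded with 10 μg/mL JC-1 for 30 min at 37 °C and washed in PBS. Monomer fluorescence read at ex 490/em 535 nm and aggregate fluorescence at ex 525/em 600 nm, by plate reader or fluorescence microscopy. Run in triplicate.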

The subject of assay [12] is MCF7. Nature of the assay: Cell cycle arrest in human MCF7 cells assessed as accumulation at G2/M phase after 48 hrs by propidium iodide staining based flow cytometry. It counts as functional.
For assay [13], the system named is MCF7. Nature of the assay: Cell cycle arrest in human MCF7 cells assessed as accumulation at G1 phase at 1 uM after 48 hrs by propidium iodide staining based flow cytometry (reference value: 70.27%). Format: functional.
Assay [14] relates to MCF7. Description: Induction of apoptosis in human MCF7 cells assessed as necrotic cells at 0.50 uM after 24 hrs by Annexin-V FITC/propidium iodide staining based flow cytometry (reference value: 0.610%). It counts as functional.
Assay [15] deals with MCF7. Description: Induction of apoptosis in human MCF7 cells assessed as decrease in p53 expression level after 48 hrs by Western blot analysis. Format: functional, cell-based. The gist of the method:
as §2

The subject of another assay is KB 3-1. Nature of the assay: Antiproliferative activity against human KB-3-1 cells after 48 hrs by MTT assay. Format: functional, cell-based.

Consider `C=C1C(=O)[C@@]23C(=O)OC[C@]4(C=CCC(C)(C)[C@H]4C=O)[C@@H]2CC[C@@H]1[C@H]3OC(=O)c1ccc(F)cc1`, for which the results for the pIC50 in the assay on MGC-803, in the assay on MCF7 [2] and with Bel-7402 were 5.66, 6.17 and 5.74, respectively. The Activity in the assay with MCF7 [1] was 24.8%; in the assay on MCF7 [3] it was “Dose-dependent effect”; with MCF7 [4], 57.49%; with MCF7 [5], “Dose-dependent effect”; in the assay on MCF7 [6], 2.74%; in the assay on MCF7 [8] it was 18.3%. Besides, the Activity in the assay with MCF7 [9] is 15.9%; with MCF7 [10], 14%; in the assay with MCF7 [11] it was “Dose-dependent effect”; with MCF7 [12], “Dose-dependent effect”; with MCF7 [13], 63.35%; in the assay with MCF7 [14], 0.901%. Further, the Activity entry in the assay with MCF7 [15] is “Dose-dependent effect”. The outcome in the assay on MCF7 [7] was inactive. For the same compound, the outcome in the assay filed under Homo sapiens and in the assay with KB 3-1 was Active.
